Experimental findings from article PMC6923438 (Saudi Journal of Biological Sciences, 2019) are described below.

One assay has as its system 3T3-L1 adipocyte. As to the kind of experiment: Glucose consumption in 3T3-L1 adipocyte. It counts as cell-based.
For the next assay, the system named is 3T3-L1 preadipocyte. The experiment in a line: 3T3-L1 preadipocyte differentiation. It counts as cell-based. To be noted: Oil Red O, TG content; vs induced control. An outline of the steps:
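3T3-L1 cells seeded at 2×10^4 cells/mL in 6-well plates. Differentiation was induced in DMEM with insulin (10 µg/mL), IBMX (0.5 mM), dexamethasone (1 µM) and 10% FBS for 48 h, then DMEM with insulin and FBS, then basic medium changed every 48 h. Test compound (12.5, 25, 50 µg/mL) was present throughout. Lipid droplets stained with Oil Red O 10 days after induction.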

Assay [1] deals with STZ-induced T1DM. It counts as in vivo. The settings on record: glibenclamide group (2.5 mg/kg), STZ induced mice. An outline of the steps:
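Swiss albino mice (20 ± 5 g, either sex) were given STZ 40 mg/kg i.p. for 5 days; mice with fasting glucose >220 mg/dl were taken as diabetic (18/group). They were dosed orally once daily for 2 weeks. Tail-vein glucose (glucometer) and body weight were recorded at intervals; weight loss was taken as day 1 versus pre-sacrifice weight. Liver and kidneys were weighed at sacrifice for organ index.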

In assay [2] the test system is STZ-induced T1DM. As to the kind of experiment: Pancreatic islet mass and pancreas histopathology in STZ-induced T1DM. The assay is classed as in vivo, mice. An outline of the steps: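 STZ-diabetic mice (40 mg/kg i.p. × 5 days; glucose >220 mg/dl) were gavaged daily for 2 weeks with test compound at 10 or 20 mg/kg, or glibenclamide 2.5 mg/kg. Pancreas was formalin-fixed, paraffin-embedded, cut at 5 µm and stained with H&E. Islet mass was calculated as pancreas weight × relative β-cell area on slides; ANOVA versus model group.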

The test system of the next assay is gut microbiota. As to the kind of experiment: 16S rRNA gene sequencing of caecal content, STZ induced diabetic rats. To be noted: STZ + Gli (2.5 mg/kg). It counts as in vivo.

Molecules are shown by their SMILES.

Turning to `COc1ccc(Cl)cc1C(=O)NCCc1ccc(S(=O)(=O)NC(=O)NC2CCCCC2)cc1` [Glibenclamide, glibenclamide], the “Glucose consumption (in words)” value in the assay with 3T3-L1 adipocyte was “significantly increased”. In the assay on 3T3-L1 adipocyte (1 µg/mL), this molecule returned a Glucose consumption of 12.62 ± 0.67 mmol/L. Moreover, the 3T3-L1 preadipocyte differentiation result in the assay on 3T3-L1 preadipocyte is reported as “significant differentiation”. The same molecule gave a renal index in the assay with STZ-induced T1DM [1] of 1.41 ± 0.13. Further, the pancreas histopathology result in the assay on STZ-induced T1DM [2] (STZ induced type I DM) is reported as “almost similar histopathology effect”. Besides, the β-cell mass in the assay with STZ-induced T1DM [2] (glibenclamide group (2.5 mg/kg), STZ induced mice) turned out to be 1.5 ± 0.02. Further, in the assay with gut microbiota, the “Actinobacteria, 16S rRNA gene sequencing of caecal content” value came to 0.35 ± 0.03; the “Bacteroidates, 16S rRNA gene sequencing of caecal content” value is recorded as 0.28 ± 0.05; the “Bacteroidetes, 16S rRNA gene sequencing of caecal content” value is 0.23 ± 0.09; the “Bifldobacteriales, 16S rRNA gene sequencing of caecal content” value is reported as 0.5 ± 0.04. Further, in the assay with gut microbiota, the “Burkholderiaies, 16S rRNA gene sequencing of caecal content” value amounted to 0.34 ± 0.04; the “Campylobacterioles, 16S rRNA gene sequencing of caecal content” value is on record as 0.61 ± 0.09; the “Clostridiales, 16S rRNA gene sequencing of caecal content” value is listed as 0.29 ± 0.05; the “Coriobacteriales, 16S rRNA gene sequencing of caecal content” value is given as 0.32 ± 0.09. Moreover, in the assay on gut microbiota, the “Cyanobacteria, 16S rRNA gene sequencing of caecal content” value amounted to 0.3 ± 0.07; the “Desulfovibrionales, 16S rRNA gene sequencing of caecal content” value came out at 0.25 ± 0.06; the “Enterobacteriales, 16S rRNA gene sequencing of caecal content” value came out at 0.3 ± 0.06; the “Eryslpelotrichales, 16S rRNA gene sequencing of caecal content” value is given as 0.5 ± 0.07. Moreover, in the assay with gut microbiota, the “Firmicutes, 16S rRNA gene sequencing of caecal content” value was 0.22 ± 0.07; the “Lactibacllales, 16S rRNA gene sequencing of caecal content” value is 0.25 ± 0.03; the “Proteobacteria, 16S rRNA gene sequencing of caecal content” value is 0.28 ± 0.04; the “Selenomonadales, 16S rRNA gene sequencing of caecal content” value was found to be 0.16 ± 0.03. In the assay on gut microbiota, the “Verrucomicrobia, 16S rRNA gene sequencing of caecal content” value is given as 0.21 ± 0.07 and the “Verrucomicrobiales, 16S rRNA gene sequencing of caecal content” value is 0.36 ± 0.08.
